Measurements as given in ChEMBL document CHEMBL1154066, “Synthesis, physicochemical properties and antimicrobial activity of some new benzimidazole derivatives” (2009).
Converted amounts (≈) assume the structure as drawn.

Columns and labels:
[1] = system: Staphylococcus aureus; assay: Antibacterial activity against Staphylococcus aureus ATCC 29213 after 20 hrs by two fold dilution method; type: functional; conditions: ATCC 29213, 20 h
How it was run: (§1)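 Twofold agar dilution in Mueller–Hinton agar. Compounds were dissolved in DMSO and diluted into the medium at final 128–1 µg/mL. The inoculum was 10^4 CFU/plate, and a medium-plus-DMSO plate served as negative control. Plates were incubated at 35 °C for 20 h. MIC was taken as the lowest concentration giving complete growth inhibition. Experiments were run three times.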

[2] = system: Escherichia coli; assay: Antibacterial activity against Escherichia coli ATCC 25922 after 20 hrs by two fold dilution method; type: functional; conditions: ATCC 25922, 20 h; how it was run: as §1
[3] = system: Aspergillus flavus; assay: Antifungal activity against Aspergillus flavus at 300 ug/disk after 7 days by disk diffusion method; type: functional; conditions: 168 h, read-out: IZ
How it was run: (§2)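 Disc diffusion on Mueller–Hinton agar seeded with a standardized suspension, following NCCLS. Sterile 6 mm paper discs held 300 µg of test compound, amphotericin B at 10 µg as reference, or DMSO alone as negative control. Plates were incubated at 28 ± 2 °C for 7 days. Inhibition zone diameters (mm) were measured in triplicate and scored as 10–15, 16–21 or 22–28 mm.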

[4] = system: Streptococcus mutans; assay: Antibacterial activity against Streptococcus mutans MTCC 890 after 20 hrs by two fold dilution method; type: functional; conditions: MTCC 890, 20 h; how it was run: as §1
[5] = system: Salmonella typhi; assay: Antibacterial activity against Salmonella typhi MTCC 733 after 20 hrs by two fold dilution method; type: functional, Salmonella enterica subsp. enterica serovar Typhi; conditions: Salmonella enterica, MTCC 733, 20 h
How it was run: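 Twofold agar dilution in Mueller–Hinton agar. Compounds dissolved in DMSO and diluted into medium to final 128–1 µg/mL; medium with DMSO at the same dilution as negative control. Inoculum 10^4 CFU/plate; incubated 35 °C for 20 h. MIC taken as lowest concentration giving complete growth inhibition, in µg/mL. Ampicillin and ciprofloxacin as references; three independent experiments.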

[6] = system: Aspergillus niger; assay: Antifungal activity against Aspergillus niger at 300 ug/disk after 7 days by disk diffusion method; type: functional; conditions: 168 h, read-out: IZ; how it was run: as §2
[7] = system: Bacillus subtilis; assay: Antibacterial activity against Bacillus subtilis MTCC 121 after 20 hrs by two fold dilution method; type: functional; conditions: MTCC 121, 20 h; how it was run: as §1
[8] = system: Candida albicans; assay: Antifungal activity against Candida albicans MTCC 1637 at 300 ug/disk after 7 days by disk diffusion method; type: functional; conditions: MTCC 1637, 168 h, read-out: IZ; how it was run: as §2
[9] = system: Pseudomonas aeruginosa; assay: Antibacterial activity against Pseudomonas aeruginosa MTCC 741 after 20 hrs by two fold dilution method; type: functional; conditions: MTCC 741, 20 h; how it was run: as §1
[10] = system: Aspergillus flavus; assay: Antifungal activity against Aspergillus flavus at 10 ug/disk after 7 days by disk diffusion method; type: functional; conditions: 168 h, read-out: IZ
[11] = system: Candida albicans; assay: Antifungal activity against Candida albicans MTCC 1637 at 10 ug/disk after 7 days by disk diffusion method; type: functional; conditions: MTCC 1637, 168 h, read-out: IZ
[12] = system: Aspergillus niger; assay: Antifungal activity against Aspergillus niger at 10 ug/disk after 7 days by disk diffusion method; type: functional; conditions: 168 h, read-out: IZ

Row | Structure (SMILES) | MIC [1] | MIC [2] | zone of inhibition at 300 µg/disc [3] | MIC [4] | MIC [5] | zone of inhibition at 300 µg/disc [6] | MIC [7] | zone of inhibition at 300 µg/disc [8] | MIC [9] | zone of inhibition at 10 µg/disc [10] | zone of inhibition at 10 µg/disc [11] | zone of inhibition at 10 µg/disc [12]
1 | Cc1nc2ccccc2n1Cc1nnc(CCl)o1 | 16 µg/mL (≈ 60.9 µM) | 16 µg/mL (≈ 60.9 µM) | 10 mm | 32 µg/mL (≈ 122 µM) | > 128 µg/mL | 16 mm | 16 µg/mL (≈ 60.9 µM) | 10 mm |  |  |  | 
2 | Cc1nc2ccccc2n1Cc1nnc(-c2ccccc2)o1 | 8 µg/mL (≈ 27.6 µM) | 32 µg/mL (≈ 110 µM) |  | 8 µg/mL (≈ 27.6 µM) | 64 µg/mL (≈ 220 µM) |  | 8 µg/mL (≈ 27.6 µM) |  |  |  |  | 
3 | Clc1ccc(-c2nnc(Cn3cnc4ccccc43)o2)cc1 | 32 µg/mL (≈ 103 µM) | 32 µg/mL (≈ 103 µM) |  | 16 µg/mL (≈ 51.5 µM) |  |  | 32 µg/mL (≈ 103 µM) |  |  |  |  | 
4 | Cc1nc2ccccc2n1Cc1nnc(CCCl)o1 | 4 µg/mL (≈ 14.5 µM) | 32 µg/mL (≈ 116 µM) | 10 mm | 8 µg/mL (≈ 28.9 µM) | 16 µg/mL (≈ 57.8 µM) | 10 mm | 8 µg/mL (≈ 28.9 µM) | 16 mm |  |  |  | 
5 | Oc1ccc(-c2nnc(Cn3cnc4ccccc43)o2)cc1 |  | 32 µg/mL (≈ 109 µM) |  | 32 µg/mL (≈ 109 µM) |  |  | 16 µg/mL (≈ 54.7 µM) |  | 64 µg/mL (≈ 219 µM) |  |  | 
6 | COc1ccccc1-c1nnc(Cn2cnc3ccccc32)o1 | 16 µg/mL (≈ 52.2 µM) | 32 µg/mL (≈ 104 µM) | < 10 mm |  |  | < 10 mm | 16 µg/mL (≈ 52.2 µM) | 16 mm | > 128 µg/mL |  |  | 
7 | c1ccc(-c2nnc(Cn3cnc4ccccc43)o2)cc1 | 16 µg/mL (≈ 57.9 µM) | 64 µg/mL (≈ 232 µM) |  | 32 µg/mL (≈ 116 µM) | > 128 µg/mL |  | 16 µg/mL (≈ 57.9 µM) |  |  |  |  | 
8 | Cc1nc2ccccc2n1Cc1nnc(-c2ccc(Cl)cc2)o1 | 2 µg/mL (≈ 6.16 µM) | > 128 µg/mL | 22 mm | 4 µg/mL (≈ 12.3 µM) |  | 10 mm | 4 µg/mL (≈ 12.3 µM) | 22 mm |  |  |  | 
9 | CCc1nnc(Cn2c(C)nc3ccccc32)o1 | 4 µg/mL (≈ 16.5 µM) | 32 µg/mL (≈ 132 µM) | 16 mm | 4 µg/mL (≈ 16.5 µM) | 32 µg/mL (≈ 132 µM) | 10 mm | 8 µg/mL (≈ 33 µM) | 16 mm | > 128 µg/mL |  |  | 
10 | Clc1ccccc1-c1nnc(Cn2cnc3ccccc32)o1 | 32 µg/mL (≈ 103 µM) | > 128 µg/mL |  | 16 µg/mL (≈ 51.5 µM) | 32 µg/mL (≈ 103 µM) |  | 16 µg/mL (≈ 51.5 µM) |  |  |  |  | 
11 | Cc1nc2ccccc2n1Cc1nnc(-c2ccc(O)cc2)o1 | 8 µg/mL (≈ 26.1 µM) | > 128 µg/mL | 16 mm | 4 µg/mL (≈ 13.1 µM) |  | 16 mm | 8 µg/mL (≈ 26.1 µM) | 22 mm |  |  |  | 
12 | COc1ccc(-c2nnc(Cn3c(C)nc4ccccc43)o2)cc1 | 2 µg/mL (≈ 6.24 µM) | 16 µg/mL (≈ 49.9 µM) | 16 mm | 4 µg/mL (≈ 12.5 µM) | 16 µg/mL (≈ 49.9 µM) | 16 mm | 8 µg/mL (≈ 25 µM) | 22 mm | 64 µg/mL (≈ 200 µM) |  |  | 
13 | Cc1nnc(Cn2cnc3ccccc32)o1 | 16 µg/mL (≈ 74.7 µM) | 16 µg/mL (≈ 74.7 µM) | 16 mm | 16 µg/mL (≈ 74.7 µM) | 32 µg/mL (≈ 149 µM) | 16 mm | 16 µg/mL (≈ 74.7 µM) | 16 mm | > 128 µg/mL |  |  | 
14 | CCc1nnc(Cn2cnc3ccccc32)o1 | 32 µg/mL (≈ 140 µM) | 16 µg/mL (≈ 70.1 µM) | 10 mm | 16 µg/mL (≈ 70.1 µM) | 64 µg/mL (≈ 280 µM) | < 10 mm | 32 µg/mL (≈ 140 µM) | 10 mm | > 128 µg/mL |  |  | 
15 | Cc1nc2ccccc2n1Cc1nnc(-c2ccccc2Cl)o1 |  | > 128 µg/mL | 16 mm | 16 µg/mL (≈ 49.3 µM) | 32 µg/mL (≈ 98.5 µM) | 16 mm |  | 16 mm |  |  |  | 
16 | Cc1nnc(Cn2c(C)nc3ccccc32)o1 | 4 µg/mL (≈ 17.5 µM) | 64 µg/mL (≈ 280 µM) | 16 mm | 8 µg/mL (≈ 35 µM) | 16 µg/mL (≈ 70.1 µM) | 16 mm | 4 µg/mL (≈ 17.5 µM) | 22 mm | 64 µg/mL (≈ 280 µM) |  |  | 
17 | Oc1ccccc1-c1nnc(Cn2cnc3ccccc32)o1 | 32 µg/mL (≈ 109 µM) | 64 µg/mL (≈ 219 µM) |  |  | 16 µg/mL (≈ 54.7 µM) |  |  |  | 64 µg/mL (≈ 219 µM) |  |  | 
18 | COc1ccccc1-c1nnc(Cn2c(C)nc3ccccc32)o1 | 8 µg/mL (≈ 25 µM) | 64 µg/mL (≈ 200 µM) | 16 mm | 8 µg/mL (≈ 25 µM) | 16 µg/mL (≈ 49.9 µM) | 16 mm | 4 µg/mL (≈ 12.5 µM) | 16 mm | 64 µg/mL (≈ 200 µM) |  |  | 
19 | ClCc1nnc(Cn2cnc3ccccc32)o1 | 16 µg/mL (≈ 64.3 µM) |  | 10 mm | 16 µg/mL (≈ 64.3 µM) | 64 µg/mL (≈ 257 µM) | 10 mm | 32 µg/mL (≈ 129 µM) | 16 mm | 32 µg/mL (≈ 129 µM) |  |  | 
20 | ClCCc1nnc(Cn2cnc3ccccc32)o1 | 16 µg/mL (≈ 60.9 µM) |  | 10 mm |  | 64 µg/mL (≈ 244 µM) | 16 mm | 16 µg/mL (≈ 60.9 µM) | 16 mm | 32 µg/mL (≈ 122 µM) |  |  | 
21 | Cc1nc2ccccc2n1Cc1nnc(-c2ccccc2O)o1 |  | 32 µg/mL (≈ 104 µM) |  | 8 µg/mL (≈ 26.1 µM) | 32 µg/mL (≈ 104 µM) |  | 16 µg/mL (≈ 52.2 µM) |  |  |  |  | 
22 | COc1ccc(-c2nnc(Cn3cnc4ccccc43)o2)cc1 | 16 µg/mL (≈ 52.2 µM) | 64 µg/mL (≈ 209 µM) | < 10 mm | 16 µg/mL (≈ 52.2 µM) | 32 µg/mL (≈ 104 µM) | < 10 mm | 32 µg/mL (≈ 104 µM) | 16 mm | 32 µg/mL (≈ 104 µM) |  |  | 
23 | C[C@@H]1[C@H](O)[C@@H](C)/C=C/C=C/C=C/C=C/C=C/C=C/C=C/[C@H](O[C@@H]2O[C@H](C)[C@@H](O)[C@H](N)[C@@H]2O)C[C@@H]2O[C@](O)(C[C@@H](O)C[C@@H](O)[C@H](O)CC[C@@H](O)C[C@@H](O)CC(=O)O[C@H]1C)C[C@H](O)[C@H]2C(=O)O [AMPHOTERICIN B] |  |  |  |  |  |  |  |  |  | 22 mm | 22 mm | 22 mm
24 | CC1(C)S[C@@H]2[C@H](NC(=O)[C@H](N)c3ccccc3)C(=O)N2[C@H]1C(=O)O [AMPICILLIN] | 2 µg/mL (≈ 5.72 µM) | 4 µg/mL (≈ 11.4 µM) |  | 2 µg/mL (≈ 5.72 µM) | > 128 µg/mL |  | 2 µg/mL (≈ 5.72 µM) |  | > 128 µg/mL |  |  | 
25 | O=C(O)c1cn(C2CC2)c2cc(N3CCNCC3)c(F)cc2c1=O [CIPROFLOXACIN] | ≤ 1 µg/mL | ≤ 1 µg/mL |  |  |  |  | ≤ 1 µg/mL |  |  |  |  | 
